Assay outcomes deposited in PubChem BioAssay by several laboratories.
Fh CTSL1 inh: Fasciola hepatica cathepsin L1 inhibitors, primary screen, counter-screen for PFM18AAP inhibitor project, biochemical, QFRET, fluorogenic peptide substrate; inhibition, % at 5.96 µM; 300,000 tested, 0.49% active; AID 1906, 2009; recombinant F. hepatica cathepsin L1, Z-Leu-Arg-MCA fluorescence;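 active = inhibition above the mean of all tested compounds plus 3 SD, set per screening campaign, cut at about 17% in these data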;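 note: 0% = plate median of test compound wells and 100% = 1 µM Z-Phe-Ala-diazomethylketone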
ARFGAP1 inhibitor: inhibitors of rat ARFGAP1 GAP activity, primary screen, biochemical, fluorescence polarization, GDP tracer. ADP-ribosylation factor GTPase-activating protein 1 (Rattus norvegicus), Q62848. Arfgap1-stimulated ARF1 GTP hydrolysis, GDP FP detection. inhibition, % at 16.5 µM. 360,000 tested, 0.26% active;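 active = inhibition above a per-plate limit, mean inhibition of low control wells plus 3 SD, cut at about 25% in these data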;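 note: 0% = DMSO wells with enzyme and 100% = wells lacking Arfgap1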
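material = rat Arfgap1 catalytic domain, aa 1-136 | also added = human ARF1(Δ1-17)-GTP substrate | compound dosing = one concentration, 16.5 µM, DMSO 1.26% | times = GTP hydrolysis reaction 2 h at 25 °C | measured by = FP, GDP Alexa 633 tracer displaced from anti-GDP antibody, 620/688 nm | evaluation = percent inhibition of Arfgap1-stimulated GTP hydrolysis | replication = single well per compound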
ASAP1 inh: inhibitors of human ASAP1 ArfGAP activity, primary screen, biochemical, fluorescence polarization; Arf-GAP with SH3 domain, ANK repeat and PH domain-containing protein 1 (Homo sapiens), …; ASAP1-stimulated ARF1 GTP hydrolysis, GDP FP detection; inhibition, % at 16.5 µM; 360,000 tested, 0.19% active; AID 624377, 2012; in the data active = inhibition above about 25%;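 note: 0% = vehicle with enzyme and substrate and 100% = no enzyme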
GC-A act: GC-A stimulated cGMP production enhancers – HEK293 GC-A cells, cGMP TR-FRET, EC30 ANP, primary screen | Atrial natriuretic peptide receptor 1 (Homo sapiens), P16066 | AID 1671463, 2021 | 0% at EC30 ANP, 100% saturating ANP | 370,000 tested, 0.14% active | activation, % at 10 µM; in the data active = activation above about 40%
GC-B act: human GC-B receptor activators, primary screen, HEK293 GC-B cells, cGMP TR-FRET, EC30 CNP. 0% at EC30 CNP, 100% saturating CNP. activation, % at 10 µM. 370,000 tested, 0.11% active;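 active = activation at 10 µM reaching about 35% in either raw or pattern-adjusted values, limit read from the data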
Target sequence (P20594 whole entry, looked up): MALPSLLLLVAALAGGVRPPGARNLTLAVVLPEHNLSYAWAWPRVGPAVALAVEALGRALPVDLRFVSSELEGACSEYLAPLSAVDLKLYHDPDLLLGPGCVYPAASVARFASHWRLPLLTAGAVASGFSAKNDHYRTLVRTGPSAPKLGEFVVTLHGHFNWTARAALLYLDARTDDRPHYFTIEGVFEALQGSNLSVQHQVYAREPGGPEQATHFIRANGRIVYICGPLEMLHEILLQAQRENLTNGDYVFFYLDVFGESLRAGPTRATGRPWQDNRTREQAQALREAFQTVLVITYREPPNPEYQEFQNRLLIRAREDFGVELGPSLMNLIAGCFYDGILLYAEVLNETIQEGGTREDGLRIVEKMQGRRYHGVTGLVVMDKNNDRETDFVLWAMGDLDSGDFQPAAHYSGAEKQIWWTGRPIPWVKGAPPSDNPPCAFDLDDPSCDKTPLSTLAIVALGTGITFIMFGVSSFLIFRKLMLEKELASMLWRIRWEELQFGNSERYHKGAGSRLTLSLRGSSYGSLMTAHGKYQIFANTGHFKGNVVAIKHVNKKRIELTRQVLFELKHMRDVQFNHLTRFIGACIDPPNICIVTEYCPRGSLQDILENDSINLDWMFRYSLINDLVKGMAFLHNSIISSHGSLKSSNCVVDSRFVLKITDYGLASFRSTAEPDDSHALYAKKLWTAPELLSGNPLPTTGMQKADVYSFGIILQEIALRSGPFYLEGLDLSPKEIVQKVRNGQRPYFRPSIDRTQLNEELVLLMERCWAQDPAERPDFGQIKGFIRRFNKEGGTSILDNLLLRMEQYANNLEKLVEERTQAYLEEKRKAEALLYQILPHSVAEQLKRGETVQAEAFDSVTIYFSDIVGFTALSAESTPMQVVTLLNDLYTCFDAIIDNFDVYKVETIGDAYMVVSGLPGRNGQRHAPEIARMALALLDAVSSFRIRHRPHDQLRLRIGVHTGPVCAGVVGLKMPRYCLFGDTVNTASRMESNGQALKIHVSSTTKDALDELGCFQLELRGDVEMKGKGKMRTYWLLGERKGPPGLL
core dimer inh: inhibitors of HCV core protein dimerization, primary screen, biochemical, TR-FRET, high-throughput. TR-FRET GST/Flag-core106 dimerization, 1536-well. inhibition, % at 5 µM. 300,000 tested, 0.33% active;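 active = inhibition above the mean of all tested compounds plus 3 SD, set per screening campaign, cut at about 45% in these data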
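Material: Tagged HCV core106 pair (GST and Flag) | Amount: GST-core106 13.5 nM, Flag-core106 17 nM | Medium: KF-containing HEPES buffer, pH 7.45, DTT, CHAPS, BSA | Reagent: Eu donor and XL665 acceptor anti-tag antibodies | Schedule: 4 h at 22.5 °C | Technique: Time-resolved FRET, ex 340 nm, em 617 and 671 nm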
* = called active by the depositor; nt = no result given. Compounds with a hit are over-represented: about 1.2% of the library has one in this group of screens.

SMILES	Fh CTSL1 inh	ARFGAP1 inhibitor	ASAP1 inh	GC-A act	GC-B act	core dimer inh
O=C(C1=COCCO1)N1CCN(c2nc3ccc([N+](=O)[O-])cc3s2)CC1	-3	10	28*	5	1	2
Cc1nc2ccc(Br)cc2c(-c2ccccc2)c1C(=O)O	-1	-10	12	44*	17	5
COC(=O)C1=C(C)N(C)C(=S)N(C)C1c1ccc(OC)cc1 (stereo not given)	17*	13	8	-9	-2	2
CCC(C)NC(=S)NNC(=O)c1ccncc1 (stereo not given)	20*	-6	-6	5	14	2
CCNc1ccccc(C(=O)/C=C/c2ccc3c(c2)OCO3)c1=O	-2	-15	-2	10	-10	50*
O=C(NCCO)Nc1ccc2nc(-c3ccco3)c(-c3ccco3)nc2c1	3	nt	nt	nt	nt	76*
NC(=O)NCc1ccc(C(=O)OCc2ccncc2)cc1	-1	-1	13	0	11	7
O=C(CNC(=O)c1ccccc1)OCC(=O)N1c2ccccc2Sc2ccccc21	34*	-17	4	-7	-7	10
CCCCCC1CC1C(=O)N/N=C/c1ccc(N(C)C)cc1 (stereo not given)	1	-8	-2	-1	4	-2
CSc1nc(N)cc(=O)[nH]1	-3	0	-3	-5	3	-5
Cc1ccc(NC(=O)CSc2nnc(-c3ccncc3)o2)cc1	-1	-2	-4	0	-4	-1
CC(=O)Nc1ccc(-c2ccnc3c2CC(C)(C(=O)NCC2CCOCC2)O3)cc1 (stereo not given)	nt	-3	-9	4	1	nt
COc1ccc(Cc2nnc(SCC(=O)c3ccccc3)o2)cc1	0	-2	-6	0	1	5
CCOc1ccc(OCc2cccc(C(=O)Nc3ccc(CN4CCCCC4)cc3)c2)cc1	1	13	10	0	-5	-9
COc1cccc(-c2nc(NCc3ccccc3)c3ccccc3n2)c1O	21*	-2	8	36	29	-8
NC(=S)N/N=C1\CCOc2ccc(Cl)cc21	63*	2	-12	8	5	1
O=C(O)COc1cccc(/C=C2/SC(=S)N(Cc3ccccc3)C2=O)c1	2	2	-1	-7	5	56*
COC(=O)Cc1ccc(NC(=O)c2ccc3c(c2)C(=O)N(Cc2ccco2)C3=O)cc1	3	11	-12	0	7	12
COc1ccc(C2c3[nH]c4ccccc4c3CCN2C(=O)c2cc3ncccn3n2)c(F)c1 (stereo not given)	-3	-7	-2	38	37*	7
Cn1c(=O)c2c(nc(NC3CCCCC3)n2Cc2ccccc2)n(C)c1=O	3	-2	-3	79*	54*	23
CS(=O)(=O)c1sc(C(=O)NC(=O)Nc2cccc(C(F)(F)F)c2)c2c1C=CCC2	-2	1	0	5	0	3
Cn1cnnc1Sc1nc([N+](=O)[O-])nn1C	-8	4	-11	-2	6	-11
CCOC(=O)N1CCN(CCC(=O)c2ccc(Cl)cc2)CC1	2	-6	-4	65*	-14	-11
O=C(CSc1nnc(-c2ccco2)n1Cc1ccccc1)NC(=O)NCc1ccccc1	3	13	4	-1	0	27
COCCCNc1nc2c(-c3cccc(C)c3)nnn2c2ccccc12	18*	4	-11	25	14	-12
SMILES	Fh CTSL1 inh	ARFGAP1 inhibitor	ASAP1 inh	GC-A act	GC-B act	core dimer inh
Nc1nnc(COc2ccc(Br)cc2Br)s1	-4	-5	-5	58*	0	-3
O=C1C=C(Nc2ccc(F)cc2)c2ccccc2C1=O	nt	4	-1	-3	-6	nt
COc1cc(C)c(C(=O)Oc2cc(C)c(C(=O)O)c(O)c2)c(O)c1	-1	-3	6	3	-13	-2
COc1ccc(N2C(=O)[C@@H]3[C@H](C2=O)[C@H](C(=O)c2ccc(OC(C)=O)cc2)N2N=CC=C[C@@H]32)cc1	1	nt	nt	nt	nt	46*
CC(=O)Nc1sc(NC(=O)c2ccco2)nc1-c1cccs1	2	-13	-1	4	0	1
CCCCCOc1ccc(CN2CCOCC2)cc1Cl	1	-13	-17	4	-3	-4
COc1ccc2nc3cccc(OC)c3nc2c1	19*	7	-3	5	-8	-27
CCOc1ccccc1OCCOc1ccccc1CC	2	8	-7	-5	-16	-2
Nc1cc(CN2C(=O)c3ccccc3C2=O)cc(Cl)c1O	25*	5	8	3	2	-1
O=C(CSc1nc(=O)n2ccccc2n1)N1N=C(c2cccs2)CC1c1ccc(F)cc1 (stereo not given)	8	2	5	-4	-3	9
Cc1ccc(/C=C/C(=O)N2CCN(S(=O)(=O)c3c(C)c(C)cc(C)c3C)CC2)o1	43*	3	1	0	7	37
Cc1occc1C(=O)N/N=C/c1ccccc1[N+](=O)[O-]	-2	1	-4	-7	0	1
Cc1nn(C)cc1CNC(=O)c1ccc(Br)o1	3	-9	0	0	-2	4
COc1ccc(C)cc1Nc1n[n+](C)c(-c2c3ccccc3cc3ccccc23)s1	1	5	0	-1	-11	2
O=C(N/N=C\c1cn(-c2ccccc2)nc1-c1ccccc1)c1ccc(Br)o1	1	4	-12	-4	3	25
COC(C[C@H]1O[C@H]1C(=O)[C@H](C)OCc1ccccc1)OC	76*	16	-7	2	-1	-9
C[C@H](CO)N1C[C@H](C)[C@@H](CN(C)C(=O)Nc2ccccc2)Oc2ccc(NC(=O)Nc3ccccc3)cc2C1=O	nt	13	-5	0	2	nt
CCOc1cc(N2CCOCC2)c(OCC)cc1NC(=O)COC(=O)c1cc(C)cc(C)c1	50*	1	1	20	28	-5
CCOC(=O)NC1(Nc2ccc(C)cc2)Oc2ccccc2O1	0	7	1	0	2	-2
COc1ccccc1NC(=O)CN(Cc1ccco1)C(=O)c1ccc(-n2nc(C)cc2C)cc1	6	-1	-11	-4	-10	1
COc1ccc2sc(-c3ccc(S(C)(=O)=O)cc3)c(C(=O)NCCc3c[nH]c4ccccc34)c2c1	nt	4	10	30	39*	nt
